Test results taken from ChEMBL document CHEMBL1150585, “Phytotoxic compounds from Prionosciadium watsoni” (J Nat Prod, 2002).
Active and inactive are the calls of the source. The rule behind the calls is not given here.

Experiments:
[1] = tested on: Amaranthus hypochondriacus; test: Phytotoxicity against Amaranthus hypochondriacus assessed as inhibition of radicle elongation by petri dish bioassay; assay type: functional, organism-based
Method in brief: (§1)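 Petri dish germination and radicle elongation bioassay on seedlings at 28 °C. Pure compounds tested at 10, 50, 100 and 200 µg mL-1, with 2,4-D as positive control. IC50 derived by Probit analysis from percent radicle growth or germination inhibition; ANOVA (p < 0.05).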

[2] = target: Calmodulin (Spinacia oleracea) (UniProt P04353); test: Binding affinity to spinach calmodulin assessed as modification of electrophoretic mobility at 0.033 ug/mL after 1.5 hrs by SDS-PAGE in presence of calcium chloride
Method in brief: (§2)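 Bovine brain and spinach calmodulin, 2 µg samples, pretreated 1.5 h at 30 °C with 1 mM CaCl2 and compound (0.033 µg/mL). Denaturing SDS-PAGE on 15% polyacrylamide gels in presence of Ca2+. Read-out is change in electrophoretic mobility relative to an untreated calmodulin lane.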

[3] = target: Calmodulin (Bos taurus) (UniProt P62157); test: Binding affinity to bovine brain calmodulin assessed as modification of electrophoretic mobility at 0.033 ug/mL after 1.5 hrs by SDS-PAGE in presence of calcium chloride; method in brief: as §2
[4] = tested on: Echinochloa crus-galli; test: Phytotoxicity against Echinochloa crus-galli assessed as inhibition of radicle elongation by petri dish bioassay; assay type: functional, organism-based; method in brief: as §1
[5] = tested on: Lemna aequinoctialis; test: Phytotoxicity against Lemna paucicostata assessed as growth inhibition at 50 uM after 3 days relative to control; assay type: functional; details: 72 h, read-out: GI
Method in brief: (§3)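 Lemna culture of 10 colonies, three fronds each, in 3 mL half-strength Hunter's medium containing compound for 3 days (72 h). Percent growth inhibition is versus culture-medium control, as means of three replicates ± standard deviation; significance by Student's unpaired t-test.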

[6] = tested on: Lemna aequinoctialis; test: Phytotoxicity against Lemna paucicostata assessed as chlorophyll reduction at 50 uM after 3 days by ultraviolet spectroscopy relative to control; assay type: functional; details: 72 h, read-out: GI
Method in brief: (§4)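 Duckweed (Lemna) culture: 10 colonies of three fronds each in 3 mL half-strength Hunter's medium with compound, run 3 days. Afterwards plants are removed from medium, blotted and extracted overnight in the dark with 5 mL DMSO. Chlorophyll is expressed on fresh weight basis. Reduction is relative to culture-medium control, as means of three replicates ± standard deviation, with Student's unpaired t-test.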

[7] = tested on: Lemna aequinoctialis; test: Phytotoxicity against Lemna paucicostata assessed as growth inhibition at 12 uM after 3 days relative to control; assay type: functional; details: 72 h, read-out: GI; method in brief: as §3
[8] = tested on: Lemna aequinoctialis; test: Phytotoxicity against Lemna paucicostata assessed as chlorophyll reduction at 100 uM after 3 days by ultraviolet spectroscopy relative to control; assay type: functional; details: 72 h, read-out: GI; method in brief: as §4
[9] = tested on: Lemna aequinoctialis; test: Phytotoxicity against Lemna paucicostata assessed as growth inhibition at 25 uM after 3 days relative to control; assay type: functional; details: 72 h, read-out: GI; method in brief: as §3
[10] = tested on: Lemna aequinoctialis; test: Phytotoxicity against Lemna paucicostata assessed as chlorophyll reduction at 12 uM after 3 days by ultraviolet spectroscopy relative to control; assay type: functional; details: 72 h; method in brief: as §4
[11] = tested on: Lemna aequinoctialis; test: Phytotoxicity against Lemna paucicostata assessed as chlorophyll reduction at 25 uM after 3 days by ultraviolet spectroscopy relative to control; assay type: functional; details: 72 h, read-out: GI; method in brief: as §4
[12] = tested on: Lemna aequinoctialis; test: Phytotoxicity against Lemna paucicostata assessed as growth inhibition at 100 uM after 3 days relative to control; assay type: functional; details: 72 h, read-out: GI; method in brief: as §3
[13] = tested on: Lemna aequinoctialis; test: Phytotoxicity against Lemna paucicostata assessed as chlorophyll reduction at 200 uM after 3 days by ultraviolet spectroscopy relative to control; assay type: functional; details: 72 h, read-out: GI; method in brief: as §4
[14] = tested on: Lemna aequinoctialis; test: Phytotoxicity against Lemna paucicostata assessed as growth inhibition at 200 uM after 3 days relative to control; assay type: functional; details: 72 h, read-out: GI; method in brief: as §3

| Structure (SMILES) | Activity [1] | IC50 [1] | Activity [2] | Activity [3] | Activity [4] | IC50 [4] | inhibition of growth at 50 µM [5] | inhibition of growth at 50 µM [6] | inhibition of growth at 12 µM [7] | inhibition of growth at 100 µM [8] | inhibition of growth at 25 µM [9] | chlorophyll reduction at 12 µM [10] | inhibition of growth at 25 µM [11] | inhibition of growth at 100 µM [12] | inhibition of growth at 200 µM [13] | inhibition of growth at 200 µM [14] |
| --- | --- | --- | --- | --- | --- | --- | --- | --- | --- | --- | --- | --- | --- | --- | --- | --- |
| CO[C@H]1c2c(ccc3ccc(=O)oc23)OC(C)(C)[C@@H]1O | Dose-dependent effect | 108 µM | Active | Active | Dose-dependent effect | 808 µM |  |  |  |  |  |  |  |  |  |  |
| C/C=C(/C)C(=O)O[C@@H]1[C@H](O)c2c(ccc3ccc(=O)oc23)OC1(C)C |  | 262 µM | Active | Active |  | 155 µM |  |  |  |  |  |  |  |  |  |  |
| CO[C@@H]1c2c(ccc3ccc(=O)oc23)OC(C)(C)[C@@H]1O | Dose-dependent effect | 325 µM | Active | Active | Dose-dependent effect | 6.19 µM |  |  |  |  |  |  |  |  |  |  |
| CC1(C)Oc2ccc3ccc(=O)oc3c2C[C@H]1O [(+)-LOMATIN] | Dose-dependent effect | 344 µM | Active | Active | Dose-dependent effect | 296 µM |  |  |  |  |  |  |  |  |  |  |
| CC(=O)O[C@@H]1[C@H](OC(=O)C(C)C)c2c(ccc3ccc(=O)oc23)OC1(C)C [SERAVSHANIN] |  | 402 µM | Active | Active |  | 162 µM |  |  |  |  |  |  |  |  |  |  |
| COc1c2c(cc3oc(C)cc(=O)c13)OC(C)(C)[C@H](O)C2 | Dose-dependent effect | 383 µM | Active | Active | Dose-dependent effect | 461 µM |  |  |  |  |  |  |  |  |  |  |
| CC(C)C(=O)O[C@@H]1c2c(ccc3ccc(=O)oc23)OC(C)(C)[C@@H]1O |  | 189 µM | Active | Active |  | 595 µM |  |  |  |  |  |  |  |  |  |  |
| CCC(=O)O[C@@H]1c2c(ccc3ccc(=O)oc23)OC(C)(C)[C@@H]1OC(C)=O |  | 396 µM | Active | Active |  | 439 µM |  |  |  |  |  |  |  |  |  |  |
| C/C=C(/C)C(=O)O[C@@H]1Cc2c(ccc3ccc(=O)oc23)OC1(C)C [JATAMANSIN] |  | 260 µM | Active | Active |  | 863 µM | 47.6% | 12.8% | 15.3% | 40.3% | 37.5% | 5.94% | 4.37% | 100% |  |  |
| COc1c2c(cc3oc(C)cc(=O)c13)OC(C)(C)[C@H](OC(=O)C(C)C)C2 |  | 74.1 µM | Active | Active |  | 14.8 µM |  |  |  |  |  |  |  |  |  |  |
| C/C=C(/C)C(=O)O[C@@H]1Cc2c(cc3oc(C)cc(=O)c3c2OC)OC1(C)C |  | 143 µM | Active | Active |  | 26.4 µM |  |  |  |  |  |  |  |  |  |  |
| CC1(C)Oc2ccc3ccc(=O)oc3c2[C@@H](O)[C@H]1O |  | 361 µM |  |  |  | 439 µM |  |  |  |  |  |  |  |  |  |  |
| CC(C)C(=O)O[C@@H]1Cc2c(ccc3ccc(=O)oc23)OC1(C)C |  | 237 µM | Active | Active |  | 169 µM | 23.5% | 54.3% |  | 84.9% | 19.6% |  | 20% | 58.8% | 87.4% | 100% |
